ChEMBL document CHEMBL1123878, “Potential antitumor agents. 50. In vivo solid-tumor activity of derivatives of N-[2-(dimethylamino)ethyl]acridine-4-carboxamide” (J Med Chem, 1987)
The source made the active and inactive calls. The rule behind the calls is not given here.

Assays:
HCT-8 = assay: Inhibition of human colon tumor (HCT-8) cell growth in culture; assay type: functional, cell-based
In short: (§1)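 IC50 is the drug concentration, in nM, that inhibits growth of the cultured cell line by 50%.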

P388 [1] = assay: (§2) Percentage increase in life span of tumor bearing animals compared to non treated, tumor-bearing controls when treated at the optimal dose of 100 mg/kg/day intraperitoneally; assay type: functional; details: Mus musculus, P388, ip; route intraperitoneal
[2] = system: Lewis lung carcinoma cell line; assay: as §2; assay type: functional; details: Mus musculus, ip, route intraperitoneal
[3] = Lipophilicity index (Rm) (HPLC); assay type: physicochemical
[4] = Selectivity ratio of IC50 of HCT to IC50 of L1210 cell lines; assay type: functional
L1210 = assay: Inhibition murine leukemia L1210 cell growth in culture; assay type: functional, cell-based; details: Mus musculus; in short: as §1
[5] = Base strength is expressed as pKa, determined in water at 25 degrees Centigrade by spectrophotometric method.; assay type: physicochemical
P388 [6] = assay: (§3) Percentage increase in life span of tumor bearing animals compared to non treated, tumor-bearing controls when treated at the optimal dose of 150 mg/kg/day intraperitoneally; assay type: functional; details: Mus musculus, P388, ip; route intraperitoneal
[7] = system: Lewis lung carcinoma cell line; assay: as §3; assay type: functional; details: Mus musculus, ip, route intraperitoneal
P388 [8] = assay: Percentage increase in life span of tumor bearing animals compared to non treated, tumor-bearing controls when treated at the optimal dose of 13.3 mg/kg/day ip (P388); assay type: functional; details: Mus musculus, route intraperitoneal
[9] = system: Lewis lung carcinoma cell line; assay: Percentage increase in life span of tumor bearing animals compared to non treated, tumor-bearing controls when treated at the optimal dose of 20 mg/kg/day ip (LL); assay type: functional, organism-based; details: Mus musculus
P388 [10] = assay: Percent increase in life span of P388 tumor bearing animals compared to non treated, tumor-bearing controls when treated at the optimal dose of 150 mg/kg/day; IA denotes inactive; assay type: functional, organism-based; details: Mus musculus
Nucleic Acid [11] = assay: Binding constant to poly(dA-dT)DNA by ethidium bromide displacement; assay type: nucleic-acid assay
In short: (§4)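 Association constants derived from the drug concentration displacing 50% of bound ethidium from the polynucleotide, assuming competitive binding of drug and ethidium to DNA.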

Nucleic Acid [12] = assay: Binding constant to poly(dG-dC)DNA by ethidium bromide displacement; assay type: nucleic-acid assay; in short: as §4
P388 [13] = assay: Percentage increase in life span of tumor bearing animals compared to non treated, tumor-bearing controls when treated at the optimal dose of 13.3 mg/kg/day intraperitoneally; assay type: functional; details: Mus musculus, P388, ip; route intraperitoneal
[14] = system: Lewis lung carcinoma cell line; assay: Percentage increase in life span of tumor bearing animals compared to non treated, tumor-bearing controls when administered intraperitoneally; IA denotes inactive; assay type: functional; details: Mus musculus
In short: (§5)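 Drug was given ip in 0.1 mL 30% v/v ethanol/water. For P388, 10^6 cells were inoculated ip and dosing was on days 1, 5 and 9, with >20% significant. For Lewis lung, 10^6 cells were inoculated iv and dosing was on days 5, 9 and 13, with >40% significant. The read-out is % lifespan increase over untreated controls.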

P388 [15] = assay: (§6) Percentage increase in life span of compound-treated, tumor bearing animals compared to non treated, tumor-bearing controls when treated at the optimal dose of 100 mg/kg; assay type: functional; details: Mus musculus
[16] = system: Lewis lung carcinoma cell line; assay: as §6; assay type: functional; details: Mus musculus
P388 [17] = assay: Percentage increase in life span of tumor (P388 cells) bearing animals compared to non treated, tumor-bearing controls when treated at the optimal dose of 45 mg/kg/day; IA denotes inactive; assay type: functional, organism-based; details: Mus musculus
P388 [18] = assay: Percent increase in life span of P388 cells compared to non treated, tumor-bearing controls when treated at the optimal dose of 225 mg/kg/day; IA denotes inactive; assay type: functional, organism-based; details: Mus musculus
P388 [19] = assay: Percentage increase in life span of tumor bearing animals compared to non treated, tumor-bearing controls when treated at the optimal dose of 150 mg/kg/day intraperitoneally; IA denotes inactive; assay type: functional, organism-based; details: Mus musculus; in short: as §5
P388 [20] = assay: (§7) Percentage increase in life span of tumor bearing animals compared to non treated, tumor-bearing controls when treated at the optimal dose of 65 mg/kg/day intraperitoneally; assay type: functional; details: Mus musculus, P388, ip; route intraperitoneal
[21] = system: Lewis lung carcinoma cell line; assay: as §7; assay type: functional; details: Mus musculus, ip, route intraperitoneal

Row | pKa [5] | SMILES | IC50 (HCT-8) [nM] | ILS at 100 mg/kg/day (P388 [1]) [%] | Rm [3] | Ratio [4] | IC50 (L1210) [nM] | further results
1 | – | CN(C)CCNC(=O)c1ccc(Cl)c2cc3ccccc3nc12.Cl.Cl | 370 | 110 | 0.04 | 11.2 | 33 | ILS at 100 mg/kg/day [2]: 120%
2 | – | Cc1cc(C(=O)NCCN(C)C)c2nc3ccccc3cc2c1.Cl.Cl | 657 | 120 | -0.04 | 5.1 | 130 | ILS at 150 mg/kg/day [7]: 33%
3 | – | Cl.Cl.O=C(NCCNCCO)c1cccc2cc3ccccc3nc12 | 1800 | – | -0.22 | 7.5 | 240 | ILS at 13.3 mg/kg/day (P388 [8]): 22%; ILS [9]: inactive
4 | 4.24 | CN(C)CCNC(=O)c1cccc2nc3ccccc3cc12.Cl.Cl | – | – | -0.56 | – | 17900 | ILS (P388 [10]): inactive; Log K (Nucleic Acid [11]): 6.87; Log K (Nucleic Acid [12]): 7.7
5 | – | Cl.Cl.NCCNC(=O)c1cccc2cc3ccccc3nc12 | 1600 | – | -0.28 | 5.8 | 275 | ILS at 13.3 mg/kg/day (P388 [13]): 24%; ILS [14]: inactive
6 | – | CN(C)CCNC(=O)c1cc(Cl)cc2cc3ccccc3nc12.Cl.Cl | 440 | 62 | 0.03 | 14.2 | 31 | ILS at 100 mg/kg/day [2]: 219%
7 | – | Cc1ccc2cc3cccc(C(=O)NCCN(C)C)c3nc2c1.Cl.Cl | 658 | – | -0.1 | 5.4 Ratio | 121 | ILS at 100 mg/kg (P388 [15]): 82%; ILS at 100 mg/kg [16]: 106%
8 | 4.34 | Cc1c2ccccc2nc2c(C(=O)NCCN(C)C)cccc12.Cl.Cl | 160 | – | -0.33 | 1.1 | 150 | IA (P388 [17]): inactive
9 | 4.37 | CN(C)CCNC(=O)c1ccc2nc3ccccc3cc2c1.Cl.Cl | – | – | -0.57 | – | 9300 | ILS (P388 [18]): inactive
10 | 3.94 | CN(C)CCNC(=O)c1ccc2cc3ccccc3nc2c1.Cl.Cl | – | – | -0.53 | – | 8100 | ILS (P388 [19]): inactive
11 | – | CN(C)CCNC(=O)c1cccc2cc3cc(Cl)ccc3nc12.Cl.Cl | 610 | 106 | -0.03 | 2.4 | 250 | ILS at 100 mg/kg/day [2]: 94%
12 | – | CN(C)CCCCNC(=O)c1cccc2cc3ccccc3nc12.Cl | 930 | 143 | 0.01 | 5.8 | 160 | ILS at 100 mg/kg/day [2]: 100%
13 | – | Cc1ccc2nc3c(C(=O)NCCN(C)C)cccc3cc2c1.Cl.Cl | 1240 | 68 | -0.05 | 6.2 | 200 | ILS at 150 mg/kg/day [7]: 85%
14 | – | Cc1ccc(C(=O)NCCN(C)C)c2nc3ccccc3cc12.Cl.Cl | 400 | 71 | 0.1 | 10.8 | 37 | –
15 | – | CN(C)CCNC(=O)c1cccc2cc3c(Cl)cccc3nc12.Cl.Cl.Cl | 790 | – | 0.01 | 4.9 | 160 | ILS at 65 mg/kg/day (P388 [20]): 102%; ILS at 65 mg/kg/day [21]: 63%

Row | SMILES | pKa [5] | IC50 (HCT-8) [nM] | ILS at 100 mg/kg/day (P388 [1]) [%] | Rm [3] | Ratio [4] | IC50 (L1210) [nM] | further results
16 | COc1ccc2nc3c(C(=O)NCCN(C)C)cccc3cc2c1.Cl.Cl | 3.54 | 1700 | – | -0.22 | 2.7 | 640 | ILS at 150 mg/kg/day (P388 [6]): 91%; ILS at 150 mg/kg/day [7]: 46%
